Here are results for three molecules from ChEMBL document CHEMBL2057084, “Discovery of benzylisothioureas as potent divalent metal transporter 1 (DMT1) inhibitors” (Bioorg Med Chem Lett, 2012).

Data set [1] is described as follows: Apparent permeability across basolateral to apical side in human Caco2 cells. The data set is classed as ADME, cell-based. The note with it: Caco-2. In outline: (§1)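 Caco-2 cell monolayers; apparent permeability measured in both directions (apical→basolateral and basolateral→apical); […].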
(In general: Passage across Caco-2 layers is used to estimate intestinal permeability.)

Data set [2] in a line: Inhibition of human DMT1B-IRE expressed in CHO cells assessed as blockage of ferrous influx after 20 mins by calcein fluorescence quenching method. The data set is classed as cell-based. In outline:
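Calcein fluorescence quench assay for DMT1 (conditions detailed in supplementary data); IC50s are the average of at least two independent determinations.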

Data set [3] relates to Rattus norvegicus. Kind of data set: Toxicity in acute weanling rat model at 25 to 50 mg/kg, po. The data set is classed as organism-based. Also noted: dose 25-50 mg/kg, route oral. The note with it: in vivo. The essentials: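 Rats in the acute iron hyperabsorption study (anemic, conscious) dosed po at 25 or 50 mg/kg in 5% DMSO, 10% EtOH, 30% PEG400, 35% propylene glycol, 20% water; clinical observations recorded during the study.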

The nature of data set [4]: Apparent permeability across apical to basolateral side in human Caco2 cells. Conditions: Caco-2. Type of data set: ADME, cell-based. The essentials:
as §1

For data set [5], the system named is Rattus norvegicus. Kind of data set: Inhibition of intestinal iron uptake in po dosed acute weanling rat model of iron hyperabsorption assessed as decrease of serum iron level administered after 1 hr post iron challenge. Type of data set: functional, organism-based. The essentials: (§2)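 Anemic conscious rats ([…], serum iron <50 µg/dL); test article dosed po in 5% DMSO, 10% EtOH, 30% PEG400, 35% propylene glycol, 20% water; 1 h later oral challenge of 1 mg/kg Fe2+ as ferrous sulfate; serum iron measured 1 h after challenge; 8 animals per group, mean ± SEM; one-way ANOVA with Dunnett's test versus vehicle group.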

Data set [6] has as its target T1, Natural resistance-associated macrophage protein 1 (Homo sapiens, UniProt P49279).
T1 sequence (P49279 whole entry): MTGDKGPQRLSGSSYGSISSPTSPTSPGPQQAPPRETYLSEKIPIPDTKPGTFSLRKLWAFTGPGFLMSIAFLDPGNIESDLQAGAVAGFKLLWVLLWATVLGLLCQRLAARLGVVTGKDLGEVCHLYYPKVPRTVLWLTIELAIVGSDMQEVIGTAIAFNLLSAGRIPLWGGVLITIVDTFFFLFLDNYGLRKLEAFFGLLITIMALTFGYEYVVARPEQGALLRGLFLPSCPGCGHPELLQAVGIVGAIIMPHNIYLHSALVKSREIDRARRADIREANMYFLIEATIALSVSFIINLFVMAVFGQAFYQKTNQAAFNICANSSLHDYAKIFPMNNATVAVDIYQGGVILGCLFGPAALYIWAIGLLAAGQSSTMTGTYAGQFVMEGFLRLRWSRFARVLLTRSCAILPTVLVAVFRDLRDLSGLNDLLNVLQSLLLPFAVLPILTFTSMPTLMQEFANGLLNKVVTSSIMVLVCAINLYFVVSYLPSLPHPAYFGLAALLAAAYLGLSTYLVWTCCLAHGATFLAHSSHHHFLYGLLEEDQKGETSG
Kind of data set: Inhibition of NRAMP1 expressed in CHO cells. The data set is classed as cell-based.

Data set [7] concerns Rattus norvegicus. The data set can be described thus: Inhibition of intestinal iron uptake in acute weanling rat model of iron hyperabsorption assessed as decrease of serum iron level at 50 mg/kg, po administered after 1 hr post iron challenge. Type of data set: functional, organism-based. Also on record: dose 50 mg/kg. The essentials: as §2
Data set [8] has as its system Rattus norvegicus. Kind of data set: Inhibition of intestinal iron uptake in acute weanling rat model of iron hyperabsorption assessed as decrease of serum iron level at 25 mg/kg, po administered after 1 hr post iron challenge. The data set is classed as functional, organism-based. Also noted: dose 25 mg/kg. In outline: as §2
Data set [9] has as its system Rattus norvegicus. Kind of data set: Inhibition of intestinal iron uptake in acute weanling rat model of iron hyperabsorption assessed as decrease of serum iron level at 50 mg/kg, po administered after 1 hr post iron challenge relative to control. The data set is classed as functional. The essentials:
as §2

The structures appear in SMILES notation. Active and inactive are the calls of the source. The rule behind the calls is not given here. Where only a bound is given, the exact number is not on record here.

Regarding `Br.N=C(N)SCc1ccccc1Oc1ccccc1CSC(=N)N`, the Papp B→A in [1] is 0.2 ×10⁻⁶ cm/s. Moreover, the IC50 in [2] was 340 nM; in data set [6], > 10000 nM. In addition, in data set [3], the Activity result is listed as “Non-toxic”. Besides, the Papp A→B in [4] amounted to 0.1 ×10⁻⁶ cm/s. Also, the inhibition result in data set [5] is “Dose-dependent effect”. Besides, the inhibition entry in [7] and in data set [8] was “Active” in each case. For the same molecule, the “fold change (FC)” value in data set [9] is recorded as 8.
On to `Br.N=C(N)SCc1ccccc1Sc1ccccc1CSC(=N)N`, for which the apparent permeability from basolateral to apical (Papp B→A) in [1] came to 1.4 ×10⁻⁶ cm/s. Further, the IC50 in data set [2] was 180 nM; in data set [6] it was > 10000 nM. In data set [3], the Activity result is on record as “Non-toxic”. For the same molecule, the Papp A→B in data set [4] turned out to be 0.1 ×10⁻⁶ cm/s. Besides, the inhibition result in [5] is “Dose-dependent effect”. Further, the inhibition entry in data set [7] was “Active”.
As to `Br.N=C(N)SCc1cc(F)ccc1Sc1ccc([N+](=O)[O-])cc1CSC(=N)N`, the Papp B→A in data set [1] is 0.2 ×10⁻⁶ cm/s. Moreover, the half-inhibitory concentration (IC50) is 80 nM in data set [2] and > 10000 nM in [6]. For the same molecule, the Activity result in data set [3] was “Non-toxic”. In addition, in data set [4], the Papp A→B came out at 0.1 ×10⁻⁶ cm/s. Moreover, the inhibition entry in data set [5] was “Dose-dependent effect”. For the same molecule, the inhibition result in [7] and in [8] was “Active” each time.

The term Papp B→A denotes how fast a substance crosses the layer from the basolateral side. Broadly, the IC50 is the midpoint of a concentration-inhibition curve. For orientation: Papp A→B means the apparent permeability from the apical to the basolateral side of a cell layer.
